In ChEMBL document CHEMBL1649438, “Activities of ceftobiprole and other cephalosporins against extracellular and intracellular (THP-1 macrophages and keratinocytes) forms of methicillin-susceptible and methicillin-resistant Staphylococcus aureus” (Antimicrob Agents Chemother, 2009):
Converted amounts (≈) assume the structure as drawn.

Assays:
Staphylococcus aureus [1] = assay: Bacteriostatic activity against Panton-valentine leucocidin-positive community-acquired methicillin-resistant Staphylococcus aureus NRS192 infected in human THP-1 cells assessed as change in bacterial count after 24 hrs at pH 5.5; assay type: functional
Method in brief: (§1)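 THP-1 macrophages infected as described previously, with a postphagocytosis inoculum of 1.5 × 10⁶ to 3.0 × 10⁶ CFU/mg cell protein. Cells were exposed 24 h to increasing extracellular antibiotic concentrations. Response is the change in log10 CFU/mg protein from the inoculum (n = 3), fitted to a Hill function. E0 and Emax were extrapolated to infinitely low and high concentrations. EC50 and static concentration (graphical interpolation) are expressed as multiples of the broth MIC at pH 5.5 or 7.4.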

Staphylococcus aureus [2] = assay: Antimicrobial activity against methicillin-susceptible Staphylococcus aureus ATCC 25923 infected in human keratinocytes assessed as change in bacterial count after 24 hrs; assay type: functional, organism-based; settings: ATCC 25923, 24 h
Method in brief: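 Primary human skin keratinocytes were grown in defined keratinocyte serum-free medium and infected with S. aureus to 1.5 × 10^6 to 3.0 × 10^6 CFU/mg cell protein. Cells were exposed 24 h to increasing extracellular concentrations. Response was the log10 CFU change from the postphagocytosis inoculum, fitted by a Hill equation with slope 1. Cs is the concentration giving CFU equal to the original inoculum, found by graphical interpolation.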

Staphylococcus aureus [3] = assay: Antimicrobial activity against hospital-acquired vancomycin-intermediate Staphylococcus aureus NRS18 infected in human THP-1 cells assessed as bacterial count per mg of cell protein at high extracellular compound concentration after 24 hrs at pH 7.4; assay type: functional
Method in brief: (§2)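 Human THP-1 macrophage-like cells were infected with S. aureus to a postphagocytosis inoculum of 1.5 × 10^6 to 3.0 × 10^6 CFU/mg cell protein. Cells were then exposed 24 h to increasing extracellular antibiotic concentrations. Response was the log10 CFU change per mg protein from the postphagocytosis inoculum, n = 3. A Hill function was fitted on log-transformed axes. E0 and Emax were extrapolated to infinitely low and high concentrations. Cs was read by graphical interpolation. Concentrations were expressed as multiples of the broth MIC at pH 5.5 or pH 7.4.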

Staphylococcus aureus [4] = assay: Bacteriostatic activity against methicillin-resistant Staphylococcus aureus ATCC 33591 infected in human keratinocytes assessed as change in bacterial count after 24 hrs; assay type: functional
Method in brief: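 Primary human skin keratinocytes were grown in defined keratinocyte serum-free medium, infected, then incubated 24 h with increasing extracellular drug concentrations. Response was the change in log10 CFU/mg cell protein versus the post-phagocytosis inoculum, fitted to a Hill equation with slope factor 1. Static concentration (mg/liter, total drug) was taken by graphical interpolation where CFU equalled the original inoculum.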

Staphylococcus aureus [5] = assay: Antimicrobial activity against Panton-valentine leucocidin-positive community-acquired methicillin-resistant Staphylococcus aureus STA 228 infected in human THP-1 cells assessed as change in bacterial count after 24 hrs; assay type: functional, organism-based; settings: STA 228, THP-1, 24 h
Method in brief: (§3)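 THP-1 human macrophages infected with S. aureus (postphagocytosis inoculum 1.5 × 10^6 to 3.0 × 10^6 CFU/mg cell protein), then incubated 24 h with increasing extracellular antibiotic concentrations. Change in log10 CFU/mg cell protein from the postphagocytosis inoculum, n = 3. Hill function fitted on log-transformed data. Low-concentration value (E0) and high-concentration value (Emax) are extrapolated. Where a pH is given, concentrations are expressed as multiples of the broth MIC at that pH.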

Staphylococcus aureus [6] = assay: Antimicrobial activity against Panton-valentine leucocidin-positive community-acquired methicillin-resistant Staphylococcus aureus isolate MEH2225605 infected in human THP-1 cells assessed as bacterial count per mg of cell protein at low extracellular compound concentration after 24 hrs; assay type: functional; method in brief: as §3
Staphylococcus aureus [7] = assay: Antimicrobial activity against hospital-acquired vancomycin-intermediate Staphylococcus aureus NRS18 infected in human THP-1 cells assessed as bacterial count per mg of cell protein at low extracellular compound concentration after 24 hrs at pH 5.5; assay type: functional; method in brief: as §2
Staphylococcus aureus [8] = assay: Antimicrobial activity against hospital-acquired vancomycin-intermediate Staphylococcus aureus NRS126 infected in human THP-1 cells assessed as change in bacterial count after 24 hrs; assay type: functional, organism-based; settings: NRS126, THP-1, 24 h; method in brief: as §1
Staphylococcus aureus [9] = assay: Antimicrobial activity against hospital-acquired vancomycin-intermediate Staphylococcus aureus NRS18 infected in human THP-1 cells assessed as bacterial count per mg of cell protein at low extracellular compound concentration after 24 hrs at pH 7.4; assay type: functional; method in brief: as §2
Staphylococcus aureus [10] = assay: Antimicrobial activity against methicillin-susceptible Staphylococcus aureus […] infected in human THP-1 cells assessed as bacterial count per mg of cell protein at high extracellular compound concentration after 24 hrs at pH 5.5; assay type: functional; method in brief: as §2
Staphylococcus aureus [11] = assay: Antimicrobial activity against Panton-valentine leucocidin-positive community-acquired methicillin-resistant Staphylococcus aureus N4042228 infected in human THP-1 cells assessed as change in bacterial count after 24 hrs at pH 5.5; assay type: functional, organism-based; settings: N4042228, THP-1, 24 h; method in brief: as §3
Staphylococcus aureus [12] = assay: Antimicrobial activity against hospital-acquired vancomycin-intermediate Staphylococcus aureus NRS18 infected in human THP-1 cells assessed as change in bacterial count after 24 hrs at pH 7.4; assay type: functional, organism-based; settings: NRS18, THP-1, 24 h; method in brief: as §1
Staphylococcus aureus [13] = assay: Antimicrobial activity against Panton-valentine leucocidin-positive community-acquired methicillin-resistant Staphylococcus aureus STA 44 infected in human THP-1 cells assessed as change in bacterial count after 24 hrs at pH 5.5; assay type: functional, organism-based; settings: STA 44, THP-1, 24 h; method in brief: as §3
Staphylococcus aureus [14] = assay: Antimicrobial activity against Panton-valentine leucocidin-positive community-acquired methicillin-resistant Staphylococcus aureus STA 44 infected in human THP-1 cells assessed as bacterial count per mg of cell protein at high extracellular compound concentration after 24 hrs at pH 5.5; assay type: functional; method in brief: as §3
Staphylococcus aureus [15] = assay: Bacteriostatic activity against methicillin-susceptible Staphylococcus aureus […] infected in human THP-1 cells assessed as change in bacterial count after 24 hrs at pH 5.5; assay type: functional; method in brief: as §2
Staphylococcus aureus [16] = assay: Antimicrobial activity against hospital-acquired methicillin-resistant Staphylococcus aureus ATCC 33592 infected in human THP-1 cells assessed as change in bacterial count after 24 hrs at pH 7.4; assay type: functional, organism-based; settings: ATCC 33592, THP-1, 24 h; method in brief: as §1
Staphylococcus aureus [17] = assay: Antimicrobial activity against methicillin-susceptible Staphylococcus aureus […] infected in human THP-1 cells assessed as change in bacterial count after 24 hrs at pH 5.5; assay type: functional, organism-based; settings: THP-1, 24 h; method in brief: as §1
Staphylococcus aureus [18] = assay: Antimicrobial activity against methicillin-susceptible Staphylococcus aureus […] infected in human THP-1 cells assessed as bacterial count per mg of cell protein at low extracellular compound concentration after 24 hrs; assay type: functional; method in brief: as §2
Staphylococcus aureus [19] = assay: Antimicrobial activity against Panton-valentine leucocidin-positive community-acquired methicillin-resistant Staphylococcus aureus N4042228 infected in human THP-1 cells assessed as change in bacterial count after 24 hrs at pH 7.4; assay type: functional, organism-based; settings: N4042228, THP-1, 24 h; method in brief: as §3
Staphylococcus aureus [20] = assay: Antimicrobial activity against hospital-acquired vancomycin-intermediate Staphylococcus aureus NRS126 infected in human THP-1 cells assessed as bacterial count per mg of cell protein at high extracellular compound concentration after 24 hrs; assay type: functional; method in brief: as §2
Staphylococcus aureus [21] = assay: Antimicrobial activity against methicillin-susceptible Staphylococcus aureus ATCC 11632 infected in human THP-1 cells assessed as bacterial count per mg of cell protein at low extracellular compound concentration after 24 hrs; assay type: functional; method in brief: as §2
Staphylococcus aureus [22] = assay: Bacteriostatic activity against Panton-valentine leucocidin-positive community-acquired methicillin-resistant Staphylococcus aureus N4090440 infected in human THP-1 cells assessed as change in bacterial count after 24 hrs at pH 5.5; assay type: functional; method in brief: as §1

For `Nc1nc(/C(=N/O)C(=O)N[C@@H]2C(=O)N3C(C(=O)O)=C(/C=C4\CCN([C@@H]5CCNC5)C4=O)CS[C@H]23)ns1` [CEFTOBIPROLE], which Activity (Staphylococcus aureus [1]) is on record?
The Activity was 1.45 × MIC.

And the EC50 (Staphylococcus aureus [2])?
Its EC50 is 0.35 µg/mL (≈ 0.655 µM).

And the log10cfu (Staphylococcus aureus [3])?
The log10cfu was -0.99.

What about the Activity (Staphylococcus aureus [4]) of the same molecule?
The Activity was 1.95 mg/L.

And the EC50 (Staphylococcus aureus [5])?
The EC50 was 0.88 µg/mL (≈ 1.65 µM).

What about the log10cfu (Staphylococcus aureus [6]) of the same molecule?
Its log10cfu is 2.47.

What about the log10cfu (Staphylococcus aureus [7]) of the same molecule?
Its log10cfu is 2.63.

And the EC50 (Staphylococcus aureus [8])?
The EC50 was 0.23 µg/mL (≈ 0.43 µM).

And the log10cfu (Staphylococcus aureus [9])?
Its log10cfu is 2.6.

And the log10cfu (Staphylococcus aureus [10])?
Its log10cfu is 1.04.

And the EC50 (Staphylococcus aureus [11])?
The EC50 was 0.54 × MIC.

What about the EC50 (Staphylococcus aureus [12]) of the same molecule?
Its EC50 is 0.28 ×MIC.

What about the EC50 (Staphylococcus aureus [13]) of the same molecule?
The EC50 was 0.54 × MIC.

And the log10cfu (Staphylococcus aureus [14])?
The log10cfu was -1.02.

And the Activity (Staphylococcus aureus [15])?
Its Activity is 1.19 × MIC.

What about the EC50 (Staphylococcus aureus [16]) of the same molecule?
The EC50 was 0.28 ×MIC.

What about the EC50 (Staphylococcus aureus [17]) of the same molecule?
The EC50 was 0.41 × MIC.

And the log10cfu (Staphylococcus aureus [18])?
Its log10cfu is 3.49.

What about the EC50 (Staphylococcus aureus [19]) of the same molecule?
The EC50 was 0.33 ×MIC.

What about the log10cfu (Staphylococcus aureus [20]) of the same molecule?
The log10cfu was -1.21.

What about the log10cfu (Staphylococcus aureus [21]) of the same molecule?
Its log10cfu is 3.03.

And the Activity (Staphylococcus aureus [22])?
The Activity was 1.45 × MIC.
